A selection: hits, their analogues and other compounds. The true share with any hit is near 1.2%.
Dynein transport: inhibitors of GR-EGFP nuclear translocation, primary screen, dynein cargo transport inhibitor project, imaging, high-content, 3617.4 mouse cells; test concentration mostly 20 µM; stimulated with dexamethasone, 1 µM; stronger effect = lower value; z-score, hits read low; 0.47% of 220,000 active; AID 1381, 2008;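 active = plate z-score of nuclear minus cytoplasmic receptor signal below a set negative limit, without overly bright fluorescence or cell loss, cut at about -3.5 in these data, passing the limit was not always enough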;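 also: z-score of nuclear minus cytoplasmic ring GR-EGFP intensity difference per well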
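Also added – dexamethasone, 1.0 µM final · Buffer or medium – tet-free, stripped-serum medium · Schedule – induction 48 h, compound 1 h, agonist 30 min · Detection – formaldehyde fixation, Hoechst nuclear stain, 10x automated fluorescence imaging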
Autophagy mod: autophagy modulators in MEF cells, primary screen, imaging, high-content, MEF GFP-LC3; 0.98% of 190,000 active; MEF GFP-LC3 puncta imaging; test concentration mostly 10 µM; calls only at 10 µM (by protocol); AID 463193, 2010;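 active = percentage of spot-positive cells more than 3 SD above its plate mean, without a fluorescence outlier flag or 80% toxicity; inconclusive = no clear call, values can overlap the other calls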
Tb hexokinase: Trypanosoma brucei hexokinase 1 inhibitors, primary screen, biochemical, G6PDH-coupled NADH absorbance, MLSCN library; hexokinase 1 [Trypanosoma brucei]; AID 1430, 2008; inhibition, % at 10 µM; 0.11% of 220,000 active; recombinant TbHK1, G6PDH-coupled NADH A340;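 active = inhibition of 50% or more in the single-dose primary screen; inactive = inhibition below 50%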
HKDC1 inh: HKDC1 hexokinase inhibitors, primary screen, biochemical, fluorescence, uHTS. Q2TB90. inhibition, % at 20 µM. recombinant HKDC1, G6PDH/diaphorase resazurin coupled fluorescence. 0.16% of 340,000 active;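 active = inhibition above about 35% when tested at 20 µM, limit read from the data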
Target sequence (Q2TB90 whole entry, looked up): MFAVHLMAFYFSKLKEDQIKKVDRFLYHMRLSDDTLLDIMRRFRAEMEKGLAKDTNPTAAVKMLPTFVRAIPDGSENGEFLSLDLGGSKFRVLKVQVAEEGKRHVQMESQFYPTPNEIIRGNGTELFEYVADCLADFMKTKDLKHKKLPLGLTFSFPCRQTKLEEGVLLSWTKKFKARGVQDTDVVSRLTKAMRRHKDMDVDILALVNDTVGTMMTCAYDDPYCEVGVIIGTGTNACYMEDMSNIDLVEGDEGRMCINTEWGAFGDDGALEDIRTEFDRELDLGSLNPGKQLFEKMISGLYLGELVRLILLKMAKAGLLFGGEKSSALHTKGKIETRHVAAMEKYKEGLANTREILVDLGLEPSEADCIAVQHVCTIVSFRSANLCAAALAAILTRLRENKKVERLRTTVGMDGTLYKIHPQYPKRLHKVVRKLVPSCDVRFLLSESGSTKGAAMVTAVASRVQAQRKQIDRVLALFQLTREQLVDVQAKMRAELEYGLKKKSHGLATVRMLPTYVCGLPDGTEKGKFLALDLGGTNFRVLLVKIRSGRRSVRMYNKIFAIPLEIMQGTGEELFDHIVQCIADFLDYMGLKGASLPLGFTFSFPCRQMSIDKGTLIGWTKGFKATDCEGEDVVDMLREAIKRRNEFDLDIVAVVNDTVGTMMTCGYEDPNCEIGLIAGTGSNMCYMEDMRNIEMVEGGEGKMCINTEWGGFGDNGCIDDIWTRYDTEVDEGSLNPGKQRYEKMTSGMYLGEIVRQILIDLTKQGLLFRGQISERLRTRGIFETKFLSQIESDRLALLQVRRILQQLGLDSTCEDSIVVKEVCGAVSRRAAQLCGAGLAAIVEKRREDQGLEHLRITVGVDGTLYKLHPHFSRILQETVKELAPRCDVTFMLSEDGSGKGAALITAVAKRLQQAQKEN
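Test system: Recombinant HKDC1 (HK5) hexokinase enzyme, produced in-house | Input: HKDC1 at 5 µg/mL | Buffer or medium: Tris pH 8.0 buffer with MgCl2, Tween-20, BSA, BME | Schedule: 90 min reaction incubation at room temperature, dark | Technique: Resazurin-to-resorufin fluorescence via G6PDH and diaphorase coupling, 525/613 nm | Controls: DMSO wells with and without enzyme mix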
HSV augment: enhancers of HSV replication in host cells, fold increase, host cell viability; HSV replication augmentation in cells; maximum fold increase; 0.005% of 220,000 active; in the data active = maximum fold increase above about 1.5; inconclusive = no clear call, values can overlap the other calls; tested in PC3 cells
PERK inhibitor: block of dimerizer-induced PERK translation repression, primary screen, PERK inhibitor project, CHO PERK-DD cells, SEAP luminescence, HTS; Eukaryotic translation initiation factor 2-alpha kinase 3 (Homo sapiens), Q9NZJ5; inhibition, % at 5.6 µM; CHO PERK-DD fusion, SEAP luminescence translation reporter; 0.17% of 220,000 active;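 active = inhibition above the mean inhibition of all tested compounds plus 3 SD, set separately per screening campaign, cut at about 2.9% in these data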;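 also: PERK kinase domain activated by AP20187 dimerizer at 100 nM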
Dynein confirm: dynein cargo transport inhibitors, GR-EGFP translocation, confirmation, imaging, high-content imaging, GR-EGFP cells; shares compounds with Dynein transport; AID 463116, 2010; 3617.4 GR-EGFP nuclear translocation imaging, dexamethasone-induced; 69% of 1,000 active; calls only at 20 µM;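 active = inhibition of receptor movement into the nucleus at or above a set limit in both runs, with normal cell brightness and cell count; inconclusive = limit reached in only one run, brightness and count normal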;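 also: dexamethasone at 1 µM final in well for 30 min; nuclear minus cytoplasmic GR-EGFP mean intensity difference in channel 2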
Each line names hits and unclear results; the compound was inactive in the other large screens (follow-up assays come after a bar, where shown).

CCOc1ccc(N(CC(=O)NCc2ccco2)C(=O)CCC(=O)Nc2ccccn2)cc1	none (no result: Dynein transport, Autophagy mod, Tb hexokinase, HSV augment, PERK inhibitor)
Cn1cc([N+](=O)[O-])c(C(=O)Nc2cc(Oc3ccccc3)cc([N+](=O)[O-])c2)n1	Dynein transport -3.9 | Dynein confirm active
COc1ccccc1N1C(=O)C2CC(C)=C(C)CC2C1=O (configuration not stated)	none
CCOC(=O)c1cc(CC)sc1NC(=O)c1ccc(N2CCOCC2)c([N+](=O)[O-])c1	none
CCOc1ccc(Cl)cc1S(=O)(=O)N1CCC(C(=O)NCC2CCCO2)CC1 (configuration not stated)	none (no result: Dynein transport, Autophagy mod, Tb hexokinase, HSV augment, PERK inhibitor)
CCCCCCN1C=CC(=C/C=C(\C#N)C(=O)OCC)C=C1	Autophagy mod active, HSV augment inconclusive | Dynein confirm inconclusive
O=C(Cn1ncc(Cl)c(Cl)c1=O)N1CCN(Cc2ccccc2)CC1	Dynein transport -5 | Dynein confirm active
N#C/C(=C/c1ccc(N2CCCCCC2)o1)c1ccc(Cl)cc1	Autophagy mod inconclusive | Dynein confirm inactive
O=C(Nc1cccnc1)c1ccc(COc2ccccc2Br)o1	Autophagy mod active
CC(=O)n1cc(C(C[N+](=O)[O-])SCCN)c2ccccc21 (configuration not stated)	Dynein transport -3.8 | Dynein confirm inactive
CC(=O)Nc1sc2c(c1C#N)CCCCC2	none
O=C(c1cc(COc2ccc(F)cc2F)on1)N1CCCC(c2ccccc2)C1 (configuration not stated)	none
O=C(Cn1ncc(Cl)c(Cl)c1=O)N1CCOCC1	Dynein transport -4.2 | Dynein confirm active
COc1ccc([N+](=O)[O-])c(S(=O)(=O)c2ccccc2)n1	Dynein transport -5.5 (no result: Autophagy mod) | Dynein confirm active
O=C(CO/N=C/c1ccc(OC(F)F)cc1)NC1CCCC1	none
O=C(/C=C/NNC(=O)c1ccc(Cl)cc1)c1ccccc1	Dynein transport -6.2 | Dynein confirm active
CCOC(=O)C(C(=O)OCC)C(C(=O)OCC)N1CCOCC1 (configuration not stated)	Dynein transport -4.6 | Dynein confirm active
Cn1c(=O)[nH]c(=O)c2c1nc([N+](=O)[O-])n2Cc1ccccc1	Dynein transport -4.9 (no result: Autophagy mod) | Dynein confirm active
CCC(=O)Nc1ccc(/C=C(\C(C)=O)C(=O)c2ccccc2)cc1	Dynein transport -4.1 (no result: Autophagy mod) | Dynein confirm active
O=C1CN(c2nc(-c3cccs3)nc3sc4c(c23)CCCC4)CCN1	Autophagy mod active
CCC(=O)OCCNc1cc(Sc2nccn2C)c2nonc2c1[N+](=O)[O-]	Dynein transport -4.8 | Dynein confirm inconclusive
CN(C)C(=O)c1ccc(NC(=O)CSc2nnc(-c3cccs3)n2N)cc1	none (no result: Dynein transport, Autophagy mod, Tb hexokinase, HSV augment, PERK inhibitor)
CCC(=O)OCCNc1cc(SCCC(=O)OC)c2nonc2c1[N+](=O)[O-]	Dynein transport -5.6 | Dynein confirm active
CSC(SC)=C(C#N)C(=O)c1ccccc1	Dynein transport -4.8 (no result: Autophagy mod) | Dynein confirm active
COc1cccc(/C=C/C(=O)c2cccc([N+](=O)[O-])c2)c1OC	Dynein transport -5.3, Autophagy mod active | Dynein confirm active
Nc1nnnn1/N=C/c1ccc(F)cc1	none (no result: Dynein transport, Autophagy mod, Tb hexokinase, HSV augment, PERK inhibitor)
Nc1nc2c(s1)COc1ccccc1-2	none
CCOc1ccccc1NC(=O)C(OC(=O)C1CC1)c1ccccc1 (configuration not stated)	none (no result: Autophagy mod)
CS(=O)(=O)c1ccc(C(=O)OCC(=O)Nc2cccnc2Cl)cc1[N+](=O)[O-]	none (no result: Dynein transport, Autophagy mod, Tb hexokinase, HSV augment, PERK inhibitor)
O=c1/c(=C/c2ccco2)sc2n1CN(c1ccccc1)CN=2	none
O=C(O)c1ccc(C(=O)C(=O)c2ccccc2)cc1	none (no result: Autophagy mod)
O=[N+]([O-])c1cccnc1S(=O)(=O)c1ccccc1	none (no result: Dynein transport, Autophagy mod, Tb hexokinase, HSV augment, PERK inhibitor)
C[C@H]1CN([C@@H](C)CO)C(=O)c2cccc(NC(=O)c3ccc(-c4nccs4)cc3)c2O[C@@H]1CN(C)C(=O)NC1CCCCC1	none (no result: Dynein transport, Autophagy mod, Tb hexokinase, HSV augment, PERK inhibitor)
CCOC(=O)c1c(-c2ccc(C)o2)csc1NC(=S)NC(=O)N(C)C	Dynein transport -3.8 | Dynein confirm inactive
CCOc1ccc(NC(=O)CSc2nnnn2C2CCCC2)cc1	none (no result: Dynein transport, Autophagy mod, Tb hexokinase, HSV augment, PERK inhibitor)
COc1ccc(-c2c(C#N)c(N)nc3sc(C(=O)c4ccccc4)c(N)c23)cc1	none | Dynein confirm inactive
N#C/C(=C/c1ccc(N2CCCCC2)o1)c1cccc(F)c1	Autophagy mod inconclusive | Dynein confirm inactive
COc1ccc(C(=O)CCC(=O)Nc2cc(Cl)c(O)c(Cl)c2)cc1	none (no result: Dynein transport, Autophagy mod, Tb hexokinase, HSV augment, PERK inhibitor)
COc1ccc(NC(=O)/C(Cl)=C(/Cl)S(=O)(=O)Cc2ccccc2)cn1	Dynein transport -5.6, Autophagy mod active | Dynein confirm active
Cc1ccc(S(=O)(=O)N2CCC(C(=O)OC(C)C(=O)N(C)c3ccccc3)CC2)cc1C (configuration not stated)	none (no result: Dynein transport, Autophagy mod, Tb hexokinase, HSV augment, PERK inhibitor)
COC1=C(Nc2ccccc2OC)C(=O)c2ccccc2C1=O	none (no result: Autophagy mod)
COc1ccc(C(=O)C(CN2CCCC2)c2ccccc2)cc1 (configuration not stated)	Dynein transport -4.3 | Dynein confirm active
CCSc1nc(-c2ccc(OC)cc2)cc(-c2ccccc2)c1C#N	none
Cc1ccc(C(=O)C2CCN(C(=S)NCCCOC(C)C)CC2)cc1	none (no result: Dynein transport, Autophagy mod, Tb hexokinase, HSV augment, PERK inhibitor)
COc1ccc(/C=C/C(=O)c2cc(F)ccc2OC(=O)c2ccccc2OC)cc1OC	Dynein transport -3.9 | Dynein confirm active
Cc1cccc(C)c1NC(=O)CN(C)C(=O)C1CC1C (configuration not stated)	none (no result: Dynein transport, Autophagy mod, Tb hexokinase, HSV augment, PERK inhibitor)
CC(C)c1ccc(/C=N/Nc2cc(N3CCOCC3)nc(N3CCOCC3)n2)cc1	none
c1ccc(-c2ccc(-c3nccc4ccccc34)[nH]2)cc1	none (no result: Autophagy mod, HKDC1 inh) | Dynein confirm inactive
Clc1ccc(-c2nnc(Sc3nc4ccccc4o3)c3ccccc23)cc1	Dynein transport -4.1 | Dynein confirm active
O=C1CCc2cc(NS(=O)(=O)c3cc(F)ccc3F)cc3c2N1CC3	none (no result: Dynein transport, Autophagy mod, Tb hexokinase, HSV augment, PERK inhibitor)
COc1cccc(C(=O)Oc2ccccc2/C=C\C(=O)c2cc3ccccc3o2)c1	Dynein transport -4 | Dynein confirm active
COc1ccc(Oc2ccc(/C=C/C(=O)c3ccc(O)cc3)cc2[N+](=O)[O-])cc1	Dynein transport -3.6 | Dynein confirm active
O=C(Nc1cccnc1)c1ccc(-c2ccc(Cl)cc2)o1	Autophagy mod active

Assay outcomes (PubChem)
